Screening data deposited in PubChem BioAssay by The Scripps Research Institute Molecular Screening Center.
SIAE inh = human SIAE inhibitors, primary screen, biochemical, fluorescence polarization, FP-Rh probe, 1536-well HTS; Sialate O-acetylesterase (Homo sapiens), Q9HAT2; SIAE FP-Rh probe binding; inhibition, % at 9.66 µM; hit rate 0.69% among 370,000; AID 1053197, 2014;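 active means inhibition above a cutoff: mean of compounds within the control limits plus 3 SD of those, cut at about 17% in these data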;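 further: 0% = plate median of compound wells and 100% = probe without SIAE protein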
TCR-CD3 inh = inhibitors of human TCR-CD3 interaction, primary screen, biochemical, fluorescence, TAMRA-labeled TCR probe; T-cell receptor (TCR); inhibition, % at 9.4 µM; hit rate 0.37% among 360,000; AID 651800, 2012; in the data active means inhibition above about 19%;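 further: recombinant mutant TCR 2C K166C tagged with TAMRA read by polarization; 0% = receptor in buffer alone and 100% = receptor with positive control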
Tn6 DDE FP = inhibitors of Tn6 peptide binding to fibrin DD(E), primary screen, biochemical, fluorescence polarization, human fibrin, Tn6 probe | Fibrinogen beta chain (Homo sapiens), P02675 | Fibrin DD(E) TRITC-Tn6 fluorescence polarization displacement | inhibition, % at 8.3 µM | hit rate 0.21% among 370,000 | AID 720509, 2013;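 active means inhibition above a per-campaign cutoff: mean of compounds within control limits plus 3 SD, cut at about 15% in these data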;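 further: 0% = median of all compound wells on the plate and 100% = blocking peptide control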
HTRA1 inhibitor = HTRA1 serine protease inhibitors, primary screen, biochemical, fluorescence polarization, HTS; Q92743; recombinant HTRA1, FP-rhodamine activity-based probe; inhibition, % at 5.96 µM; hit rate 0.5% among 340,000; in the data active means inhibition above about 36%;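 further: 0% = enzyme with DMSO and 100% = wells lacking enzyme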
mABHD4 FP = ABHD4 inhibitors, primary screen, biochemical, fluorescence polarization, mouse; hit rate 0.54% among 370,000; inhibition, % at 8.92 µM; (Lyso)-N-acylphosphatidylethanolamine lipase (Mus musculus), Q8VD66; purified mABHD4, FP-Rh probe fluorescence polarization;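 active means inhibition exceeding the mean over every tested compound plus 3 SD, cut at about 30% in these data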;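 further: 0% = plate median of compound wells and 100% = S159A mutant with DMSO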
Target sequence (Q8VD66 whole entry, looked up): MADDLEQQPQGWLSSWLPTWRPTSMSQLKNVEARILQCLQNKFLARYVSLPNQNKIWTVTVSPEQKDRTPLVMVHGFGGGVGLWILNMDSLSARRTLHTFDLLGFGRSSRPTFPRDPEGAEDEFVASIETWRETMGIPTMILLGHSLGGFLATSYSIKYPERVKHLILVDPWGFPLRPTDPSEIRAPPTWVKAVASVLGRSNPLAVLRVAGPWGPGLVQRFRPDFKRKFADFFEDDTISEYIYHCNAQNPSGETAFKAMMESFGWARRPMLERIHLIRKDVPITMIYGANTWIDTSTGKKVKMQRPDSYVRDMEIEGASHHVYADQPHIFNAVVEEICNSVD
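Doses – 8.92 µM, single dose · Material – wild-type mouse ABHD4 protein · Replication – single well per compound (singlicate) · Measure – percent inhibition of probe binding, normalized to plate controls · Schedule – 45 min compound pre-incubation plus 60 min probe step, 25 °C · Detection – fluorescence polarization with parallel and perpendicular emission, 525/598 nm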
Tn7 DDE FP = inhibitors of Tn7 peptide binding to fibrin DD(E), primary screen, biochemical, fluorescence polarization, human fibrin, Tn7 probe; Fibrinogen beta chain (Homo sapiens), P02675; FP displacement of FITC-Tn7 peptide from fibrin DD(E); 0% = median of compound wells per plate; inhibition, % at 8.3 µM; hit rate 0.13% among 370,000; AID 720508, 2013;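 active means inhibition above the mean of compounds falling within the control limits plus 3 SD of them, cut at about 14% in these data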;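 further: 0% = plate median of compound wells and 100% = 10 µM Aha-Tn7 peptide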
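Measure: % inhibition scaled between sample-field median and high-control FP; Test system: human fibrin DD(E); Quantity: 2 µM final DD(E) protein; Doses: one dose, 8.3 µM nominal; Schedule: compound with protein 10 min, then 3 h after probe, room temperature; Detection: fluorescence polarization; Medium: Tris buffer with calcium and detergent, pH 7.8.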
* = called active by the depositor; . = not tested or not shown; ! = repeats disagree. In the library only some 1.8% were active in any assay of this set; here they are far more common.

SMILES | SIAE inh | TCR-CD3 inh | Tn6 DDE FP | HTRA1 inhibitor | mABHD4 FP | Tn7 DDE FP
COC(=O)[C@H]1C[C@@]2(N3CCCCC3)c3ccccc3N(S(=O)(=O)c3ccccc3)[C@H]2N1 | 8.1 | . | 1.4 | . | 4.0 | -4.0
CCOC(=O)C1=C(N)Oc2ccc3ccccc3c2C1c1cccnc1 (configuration not stated) | -4.3 | -2.2 | -7.3 | -21.7 | -9.2 | -0.1
C[C@@H]1OC(C2CCCCC2)N(C)[C@H]2C[C@H]3c4cc(N5CCOCC5)ccc4CCN3C[C@@H]12 (some centres not stated) | 1.4 | . | -8.8 | . | 2.7 | -4.6
CC(=O)O[C@]1(C(C)=O)CCC2C3C=C(C)C4=CC(=O)CC[C@]4(C)C3CC[C@@]21C (some centres not stated) | 1.7 | 1.6 | -6.0 | -1.0 | 3.5 | -2.0
O=C1C(C2=C(O)c3ccccc3C2=O)=Nc2ccccc21 | 9.6 | -3.2 | 6.2 | 21.9 | 40.4* | 5.6
CN1CC(c2ccccc2)C2(SC(=S)N(Cc3ccco3)C2=O)C12C(=O)Nc1ccccc12 (configuration not stated) | -14.0 | 5.9 | 1.6 | -21.1 | -15.4 | 14.8*
COC(=O)[C@]12C[C@H](CC(=O)NCC3CCCCC3)C(=O)N(Cc3ccc(Cl)cc3Cl)C1=C[C@H](C(C)(C)C)O[C@@H]2C | 4.3 | . | -4.4 | . | 2.7 | -1.0
COc1cc(CC2COC(c3ccc(O)c(OC)c3)C2COC(C)=O)ccc1O (configuration not stated) | 2.4 | 22.6* | 1.7 | 11.0 | 9.8 | 0.7
Cc1coc2c1C(=O)C(=O)c1c-2ccc2c(C)cccc12 | . | . | . | 40.0* | . | .
COc1ccc(C(=O)Oc2c(CN3CCOCC3)cc(Cl)c3cccnc23)cc1 | -3.9 | -2.6 | 4.8 | 39.7* | 4.9 | -7.2
Cc1ccc(C)c(N2C(=N)S/C(=C\c3ccc(-c4ccccc4C(=O)O)o3)C2=O)c1 | 2.3 | -3.2 | -7.8 | -13.1 | 33.9* | 4.1
CCOc1c(Br)cc(CNc2ccc3c(c2)OCCO3)cc1OC | 29.0* | 0.7 | -2.5 | 8.0 | 2.4 | 7.8
CC1Oc2cc3oc4c(O)c(O)ccc4c(=O)c3c(O)c2C1(C)C (configuration not stated) | . | . | . | 71.8* | . | .
C#CCN1C(C(=O)OC)CN(CCCCCC)CCS1(=O)=O (configuration not stated) | 3.1 | . | 3.8 | . | 8.4 | -3.9
COc1cccc(CN(C(=O)Cc2c[nH]c3ccccc23)C(C(=O)NC2CCCCC2)c2ccc(C)o2)c1 (configuration not stated) | 18.0* | -1.2 | 2.7 | -32.8 | -6.4 | -1.4
COc1cccc(CN(C(=O)c2ccco2)C(C(=O)NC2CCCC2)c2cccnc2)c1 (configuration not stated) | 135.3* | -11.8 | 1.9 | -0.2 | -4.0 | 0.1
CN1CCc2cc3c(c4c2[C@H]1[C@H](O)c1ccccc1-4)OCO3 | 11.9 | 15.4 | 7.0 | 16.5 | 46.2* | -1.7
COC(=O)[C@]12C[C@H](CC(=O)NCCCN3CCCC3=O)C(=O)N(Cc3ccco3)C1=C[C@H](C(C)C)O[C@@H]2C1CC1 | 3.7 | . | -4.6 | . | 0.8 | -2.1
O=C(COC(=O)CCCN1C(=O)c2ccccc2C1=O)Nc1ncc(Cl)cc1Cl | -1.9 | 1.7 | -2.5 | 4.0 | 5.8 | 15.2*
COc1ccccc1NC(=O)COC(=O)c1cc2ccccc2cc1O | 0.7 | 0.5 | -0.4 | 5.4 | -4.8 | 4.2
CC(=O)N[C@@H]1C[C@@H]2O[C@H](CO)CC[C@@H]2O[C@@H]1CCc1ccc(-c2ccc(F)cc2)cc1 | 2.0 | . | -1.8 | . | 6.1 | 1.7
O=C(O)c1ccc(S(=O)(=O)/N=C2\C=C(Nc3ccccc3F)C(=O)c3ccccc32)cc1 | 8.1 | -0.2 | -2.5 | 27.2 | 57.5* | -5.2
O=C(NCc1cccs1)C1CCC(CNS(=O)(=O)c2cccc3cccnc23)CC1 (configuration not stated) | 4.1 | . | 6.0 | . | 2.1 | 8.0
O=C(NCCCN1CCc2ccccc2C1)Nc1ccc(Br)cc1 | -9.5 | 2.3 | 10.7 | 1.4 | 0.6 | -1.5
O=C(NCCN1CCc2ccccc2C1)Nc1ccc([N+](=O)[O-])cc1 | -4.7 | -3.6 | -2.7 | -11.1 | -6.5 | 14.9*
SMILES | SIAE inh | TCR-CD3 inh | Tn6 DDE FP | HTRA1 inhibitor | mABHD4 FP | Tn7 DDE FP
O=C(CSc1cn(CCNC(=O)c2ccccc2)c2ccccc12)NCc1ccco1 | 18.2* | 1.3 | -4.5 | -10.9 | -1.1 | 8.3
COc1cc(C2Nc3cccc4cccc(c34)N2)ccc1O | 54.2* | -9.7 | -49.1 | 20.9 | 0.2 | -0.1
O=S(=O)(c1ccc(CN2CCOCCOCCN(Cc3ccc(S(=O)(=O)C(F)(F)F)cc3)CCOCC2)cc1)C(F)(F)F | 0.0 | . | -2.9 | . | 4.7 | -10.5
CCOC(=O)N1CCN(C(=O)CCS(=O)(=O)c2ccc(Br)s2)CC1 | 17.1* | -0.3 | 4.4 | 8.9 | 6.1 | -3.4
CC(COc1ccccc1)CN1CCC(C(O)(c2ccccc2)c2ccccc2)CC1 (configuration not stated) | -1.1 | . | 5.4 | . | 2.7 | 3.6
O=C(CN1CCc2onc(-c3ccc(-n4cc(COc5ccc([N+](=O)[O-])cc5)nn4)cc3)c2C1=O)N1CCOCC1 | 0.4 | . | -2.6 | . | 4.2 | -4.0
CCCc1ccc(-c2cc(NC(=O)Cc3c(C)[nH]c4ccccc34)ccc2N(C)c2cccnc2)cc1 | 8.4 | -3.1 | -3.1 | . | 37.2* | -1.7
C/C(CC(=O)Nc1cc(C)ccn1)=N\NC(=O)c1cccc(C)c1O | 4.0 | 35.4* | -4.6 | 33.0 | 11.2 | 3.3
O=C(N/N=C/c1ccco1)c1cccc(N2Cc3ccccc3C2)c1 | -1.9 | 24.5* | -7.4 | 10.4 | -0.9 | 5.8
COC(=O)[C@]12C[C@H](CC(=O)NCCCCc3ccccc3)C(=O)N(CCc3ccc(OC)c(OC)c3)C1=C[C@H](COCc1ccccc1)O[C@@H]2C | -1.9 | . | -6.1 | . | -5.6 | 3.2
COc1ccc(-c2cc(-c3nc4ccccn4c3NCc3ccccc3)ccc2OC)cc1 | 21.0* | 5.4 | -6.8 | -2.1 | 17.2 | -6.7
Cc1cc(O)c2c(c1O)C(=O)[C@]13C(=C2O)C(=O)[C@@H]2[C@@H](O)[C@H]1[C@@H]1[C@H](O)[C@H]3C(=O)C3=C(O)c4c(O)cc(C)c(O)c4C(=O)[C@]312 | . | . | . | 41.5* | . | .
O=C(Nc1cccc(Cl)c1)Nc1cc(S(=O)(=O)N2CCCCC2)ccc1Cl | -230.3 | 84.8* | 55.1* | -141.9 | -170.2 | 4.7
CC(C)(C)c1ccc(-c2nnc(SCC(=O)Nc3ccc(S(=O)(=O)Nc4nccs4)cc3)n2-c2ccc(Cl)cc2)cc1 | -43.5 | . | 1.6 | . | -77.6 | -6.6
CCOC(=O)Nc1ccc2c(c1)C(=NNC(=S)NC)c1ccccc1-2 | 15.3 | -0.4 | 2.4 | -55.7 | -7.6 | 14.9*
CCOC(=O)[C@]12CCCCC/C=C\1N(Cc1ccc(OC)cc1)C(=O)[C@H]2CC(=O)NCc1cccc(C(F)(F)F)c1 | 0.9 | . | 2.5 | . | -5.5 | -0.4
c1ccc(-c2nc3c(ccc4ccccc43)[nH]2)nc1 | 29.0* | -2.5 | -18.2 | 36.1 | 7.3 | -1.6
Cc1ccc(C)c(N(CC(=O)NC2CCCC2)C(=O)CCC(=O)Nc2nccs2)c1 | -68.3 | -0.6 | -1.9 | 0.3 | 0.3 | -3.6
Cc1cc(N2CCNC[C@H]2C)ccc1N1CCN(Cc2ccccc2)[C@H](C)C1 | 5.7 | -0.2 | 5.0 | . | 4.9 | -3.9
N#Cc1c2c(c(Nc3ccc(F)cc3)n3c1nc1ccccc13)CCCC2 | -0.6 | 0.4 | -2.5 | -15.7 | 2.7 | -1.9
